Data taken from ChEMBL document CHEMBL1125626, “Synthesis and structure-activity relationship of new cephalosporins with amino heterocycles at C-7. Dependence of the antibacterial spectrum and beta-lactamase stability on the pKa of the C-7 heterocycle” (1991).
≈ marks a conversion by molar mass, not a printed value.

Tests used:
Escherichia coli [1] = assay: Minimum inhibitory concentration against Escherichia coli DC2 (inoculum, 10e4 cfu per spot); assay type: functional
Procedure, shortened: (§1)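 MIC in µg/mL, determined in Jewell and Permain growth medium with spot inoculation at 10^4 cfu per spot. P99 is described as a constitutive type I lactamase producer.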

Klebsiella aerogenes [2] = assay: Minimum inhibitory concentration against Klebsiella aerogenes X6 (inoculum, 10e4 cfu per spot); assay type: functional; procedure, shortened: as §1
Serratia marcescens = assay: Minimum inhibitory concentration against Serratia marcescens A16 (inoculum, 10e5 cfu per spot); assay type: functional
Procedure, shortened: (§2)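 MIC in µg/mL, determined in Jewell and Permain growth medium with spot inoculation at 10^5 cfu per spot.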

Enterobacter cloacae [3] = assay: Minimum inhibitory concentration against Enterobacter cloacae P99 (inoculum, 10e4 cfu per spot); assay type: functional; procedure, shortened: as §1
Klebsiella aerogenes [4] = assay: Minimum inhibitory concentration against Klebsiella aerogenes X5L (inoculum, 10e4 cfu per spot); assay type: functional; procedure, shortened: as §1
Streptococcus pyogenes = assay: Minimum inhibitory concentration against Streptococcus pyogenes (inoculum, 10e5 cfu per spot) A1; assay type: functional; procedure, shortened: as §2
Escherichia coli [5] = assay: Minimum inhibitory concentration against Escherichia coli TEM X3 (inoculum, 10e4 cfu per spot)(TEM I type lactamase producer)
Staphylococcus aureus [6] = assay: Minimum inhibitory concentration against Staphylococcus aureus A4 (inoculum, 10e5 cfu per spot); assay type: functional; procedure, shortened: as §2
Enterobacter cloacae [7] = assay: Minimum inhibitory concentration against Enterobacter cloacae A13 (inoculum, 10e5 cfu per spot); assay type: functional; procedure, shortened: as §2
Proteus mirabilis = assay: Minimum inhibitory concentration against Proteus mirabilis A18 (inoculum, 10e5 cfu per spot); assay type: functional; procedure, shortened: as §2
Escherichia coli [8] = assay: Minimum inhibitory concentration against Escherichia coli X4 (inoculum, 10e4 cfu per spot)
Staphylococcus aureus [9] = assay: Minimum inhibitory concentration against Staphylococcus aureus A6 (inoculum, 10e5 cfu per spot); assay type: functional; procedure, shortened: as §2
Escherichia coli [10] = assay: Minimum inhibitory concentration against Escherichia coli DCO (inoculum, 10e4 cfu per spot); assay type: functional; procedure, shortened: as §1
Escherichia coli [11] = assay: Minimum inhibitory concentration against Escherichia coli A8 (inoculum, 10e5 cfu per spot); assay type: functional; procedure, shortened: as §2
Enterobacter cloacae [12] = assay: Minimum inhibitory concentration against Enterobacter cloacae P99 (inoculum, 10e4 cfu per spot)(type I lactamase producer); assay type: functional; procedure, shortened: as §1
Pseudomonas aeruginosa = assay: Minimum inhibitory concentration against Pseudomonas aeruginosa A21 (inoculum, 10e5 cfu per spot); assay type: functional; procedure, shortened: as §2
Proteus vulgaris = assay: Minimum inhibitory concentration against Proteus vulgaris Pv9 (inoculum, 10e5 cfu per spot)
Klebsiella pneumoniae = assay: Minimum inhibitory concentration against Klebsiella pneumoniae A24 (inoculum, 10e5 cfu per spot); assay type: functional; procedure, shortened: as §2

| SMILES | MIC (Escherichia coli [1]) [µg/mL] | MIC (Klebsiella aerogenes [2]) [µg/mL] | MIC (Serratia marcescens) [µg/mL] | MIC (Enterobacter cloacae [3]) [µg/mL] | MIC (Klebsiella aerogenes [4]) [µg/mL] | MIC (Streptococcus pyogenes) [µg/mL] | MIC (Escherichia coli [5]) [µg/mL] | MIC (Staphylococcus aureus [6]) [µg/mL] | MIC (Enterobacter cloacae [7]) [µg/mL] | MIC (Proteus mirabilis) [µg/mL] | MIC (Escherichia coli [8]) [µg/mL] | MIC (Staphylococcus aureus [9]) [µg/mL] | MIC (Escherichia coli [10]) [µg/mL] | MIC (Escherichia coli [11]) [µg/mL] | MIC (Enterobacter cloacae [12]) [µg/mL] | MIC (Pseudomonas aeruginosa) [µg/mL] | MIC (Proteus vulgaris) [µg/mL] | MIC (Klebsiella pneumoniae) [µg/mL] |
| --- | --- | --- | --- | --- | --- | --- | --- | --- | --- | --- | --- | --- | --- | --- | --- | --- | --- | --- |
| CC1(C)S[C@@H]2[C@H](/N=C/N3CCCCCC3)C(=O)N2[C@H]1C(=O)O [AMDINOCILLIN] | 0.004 (≈ 0.0123 µM) | 0.12 (≈ 0.369 µM) | 128 (≈ 393 µM) | 0.03 (≈ 0.0922 µM) | 4 (≈ 12.3 µM) | 16 (≈ 49.2 µM) | 1 (≈ 3.07 µM) | > 256 | 0.25 (≈ 0.768 µM) | 32 (≈ 98.3 µM) | 0.03 (≈ 0.0922 µM) | 16 (≈ 49.2 µM) | 0.03 (≈ 0.0922 µM) | 0.06 (≈ 0.184 µM) | 0.06 (≈ 0.184 µM) | > 256 | 64 (≈ 197 µM) | 0.03 (≈ 0.0922 µM) |
| CC(=O)OCC1=C(C(=O)OC(c2ccccc2)c2ccccc2)N2C(=O)[C@@H](Nc3nc4cc(CO)ccc4[nH]3)C2SC1 (some centres undefined) | 0.06 (≈ 0.103 µM) | 1 (≈ 1.71 µM) | > 256 | 0.5 (≈ 0.855 µM) | 128 (≈ 219 µM) | 1 (≈ 1.71 µM) | 4 (≈ 6.84 µM) | 64 (≈ 109 µM) | > 256 | 8 (≈ 13.7 µM) | 0.5 (≈ 0.855 µM) | 8 (≈ 13.7 µM) | 0.5 (≈ 0.855 µM) | 0.5 (≈ 0.855 µM) | > 256 | > 256 | 128 (≈ 219 µM) | 1 (≈ 1.71 µM) |
| Cn1nnnc1SCC1=C(C(=O)OC(c2ccccc2)c2ccccc2)N2C(=O)[C@@H](Nc3nc4ccccc4[nH]3)C2SC1 (some centres undefined) | 0.016 (≈ 0.0262 µM) | 2 (≈ 3.27 µM) | 64 (≈ 105 µM) | 0.5 (≈ 0.819 µM) | 128 (≈ 210 µM) | 0.5 (≈ 0.819 µM) | 4 (≈ 6.55 µM) | 128 (≈ 210 µM) | > 128 | 0.25 (≈ 0.409 µM) | 0.5 (≈ 0.819 µM) | 4 (≈ 6.55 µM) | 0.5 (≈ 0.819 µM) | 0.5 (≈ 0.819 µM) | 64 (≈ 105 µM) | > 128 | 8 (≈ 13.1 µM) | 0.5 (≈ 0.819 µM) |
| CC1=C(C(=O)OC(c2ccccc2)c2ccccc2)N2C(=O)[C@@H](NC3=NCCN3)C2SC1 (some centres undefined) | 2 (≈ 4.46 µM) | 4 (≈ 8.92 µM) | > 256 | 2 (≈ 4.46 µM) | 4 (≈ 8.92 µM) | 128 (≈ 285 µM) | 2 (≈ 4.46 µM) | > 256 | 4 (≈ 8.92 µM) | 256 (≈ 571 µM) | 2 (≈ 4.46 µM) | > 256 | 4 (≈ 8.92 µM) | 2 (≈ 4.46 µM) | 4 (≈ 8.92 µM) | > 256 | > 256 | 4 (≈ 8.92 µM) |
| CC1=C(C(=O)OC(c2ccccc2)c2ccccc2)N2C(=O)[C@@H](NC3=NC(C)C(C)N3)C2SC1 (some centres undefined) | 4 (≈ 8.39 µM) | 16 (≈ 33.6 µM) | > 256 | 4 (≈ 8.39 µM) | 32 (≈ 67.1 µM) | > 256 | 4 (≈ 8.39 µM) | > 256 | 32 (≈ 67.1 µM) | > 256 | 4 (≈ 8.39 µM) | > 256 | 4 (≈ 8.39 µM) | 32 (≈ 67.1 µM) | 4 (≈ 8.39 µM) | > 256 | > 256 | 16 (≈ 33.6 µM) |
| CC(=O)OCC1=C(C(=O)OC(C)(C)C)N2C(=O)[C@@H](Nc3nc4ccc[nH]c-4n3)C2SC1 (some centres undefined) | 0.5 (≈ 1.12 µM) | 1 (≈ 2.24 µM) | > 256 | 1 (≈ 2.24 µM) | 256 (≈ 575 µM) | 4 (≈ 8.98 µM) | 4 (≈ 8.98 µM) | 64 (≈ 144 µM) | 256 (≈ 575 µM) | 32 (≈ 71.8 µM) | 0.5 (≈ 1.12 µM) | 2 (≈ 4.49 µM) | 0.5 (≈ 1.12 µM) | 2 (≈ 4.49 µM) | > 256 | > 256 | > 256 | 2 (≈ 4.49 µM) |
| CC(=O)OCC1=C(C(=O)OC(C)(C)C)N2C(=O)[C@@H](Nc3nc4cc[nH]cc-4n3)C2SC1 (some centres undefined) | 0.5 (≈ 1.12 µM) | 8 (≈ 18 µM) | > 256 | 2 (≈ 4.49 µM) | > 256 | 8 (≈ 18 µM) | 32 (≈ 71.8 µM) | 256 (≈ 575 µM) | 32 (≈ 71.8 µM) | 16 (≈ 35.9 µM) | 2 (≈ 4.49 µM) | 256 (≈ 575 µM) | 4 (≈ 8.98 µM) | 8 (≈ 18 µM) | > 256 | > 256 | > 256 | 32 (≈ 71.8 µM) |
| CC(=O)OCC1=C(C(=O)OC(c2ccccc2)c2ccccc2)N2C(=O)[C@@H](Nc3nc4c(O)cccc4[nH]3)C2SC1 (some centres undefined) | 0.12 (≈ 0.21 µM) | 1 (≈ 1.75 µM) | 256 (≈ 449 µM) | 1 (≈ 1.75 µM) | 256 (≈ 449 µM) | 2 (≈ 3.5 µM) | 32 (≈ 56.1 µM) | 32 (≈ 56.1 µM) | > 256 | 16 (≈ 28 µM) | 0.5 (≈ 0.876 µM) | 2 (≈ 3.5 µM) | 0.5 (≈ 0.876 µM) | 1 (≈ 1.75 µM) | > 256 | > 256 | 128 (≈ 224 µM) | 8 (≈ 14 µM) |
